Converted amounts (≈) assume the structure as drawn. The source made the active and inactive calls. The calls are words filed in the database; no cut-off is given here.

Test [1] deals with Candida albicans. The test is described as follows: Antifungal activity against Candida albicans assessed as increase in thickness of hyphal cell wall and cell membrane by transmission electron microscopy. The test is classed as functional, organism-based. The method in brief: (§1)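 Treated A. fumigatus and C. albicans were fixed, dehydrated and stained. Ultrastructure was then examined by transmission electron microscopy at 80 kV and 25,000 magnification.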

The subject of test [2] is Pseudomonas aeruginosa. The test is described as follows: Ratio of compound to amoxicilline activity against Pseudomonas aeruginosa at 5 mg/ml after 24 to 48 hrs by agar diffusion technique. The test is classed as functional. (Agar diffusion results depend on both activity and mobility in agar.)
In test [3] the test system is Aspergillus fumigatus. The test is described as follows: Antifungal activity against Aspergillus fumigatus assessed as aggregation of lysed mitochondria by transmission electron microscopy. The test is classed as functional, organism-based. The gist of the method:
as §1

The subject of test [4] is Staphylococcus aureus. Nature of the test: Ratio of compound to amoxicilline activity against Staphylococcus aureus at 5 mg/ml after 24 to 48 hrs by agar diffusion technique. Format: functional.
Test [5] concerns Escherichia coli. The test is described as follows: Antibacterial activity against Escherichia coli at 5 mg/ml after 24 to 48 hrs by agar diffusion technique. Format: functional. The settings on record: read-out: IZ. The gist of the method: (§2)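 Hole-plate diffusion on nutrient agar (pH 6.2) seeded with clinical bacterial isolates. 1 cm wells were filled with 100 of a 5 mg/ml DMSO solution, with DMSO-only control wells and amoxicilline as the reference. Plates were held at 4 °C for 1 h, then incubated at 37 °C. Inhibition zone diameter was read after 24–48 h.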

The test system of test [6] is Bacillus subtilis. The test is described as follows: Ratio of compound to amoxicilline activity against Bacillus subtilis at 5 mg/ml after 24 to 48 hrs by agar diffusion technique. The test is classed as functional.
For test [7], the system named is Bacillus subtilis. Nature of the test: Antibacterial activity against Bacillus subtilis at 5 mg/ml after 24 to 48 hrs by agar diffusion technique. Format: functional. The settings on record: read-out: IZ. The method in brief:
as §2

The subject of test [8] is Aspergillus fumigatus. Nature of the test: Ratio of compound to grisofulvin activity against Aspergillus fumigatus at 5 mg/ml after 24 to 48 hrs by agar diffusion technique. Format: functional.
For test [9], the system named is Syncephalastrum racemosum. Nature of the test: Antifungal activity against Syncephalastrum racemosum at 5 mg/ml after 24 to 48 hrs by agar diffusion technique. The test is classed as functional. The settings on record: read-out: IZ. The method in brief: (§3)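 Clinical fungal or yeast isolates were seeded on malt extract agar (pH 5.4). 1 cm holes received 100 of test solution at 5 mg/ml in DMSO, with DMSO control holes and griseofulvin as the standard. Plates sat 1 h at 4 °C, then were incubated at 28 °C. Zone diameters were measured at 24–48 h.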

The subject of test [10] is Aspergillus fumigatus. Nature of the test: Antifungal activity against Aspergillus fumigatus assessed as appearance of chlamydospore at 100 uL by microscopy. Format: functional, organism-based. The gist of the method: (§4)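 Agar cultures exposed to 100 of compound were examined directly by phase-contrast or bright-field microscopy with video-camera image analysis, at ×400 for multicellular and ×1000 for unicellular fungi.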

The test system of test [11] is Escherichia coli. Nature of the test: Ratio of compound to amoxicilline activity against Escherichia coli at 5 mg/ml after 24 to 48 hrs by agar diffusion technique. The test is classed as functional.
The subject of test [12] is Candida albicans. The test is described as follows: Antifungal activity against Candida albicans after 24 to 48 hrs by serial dilution technique. The test is classed as functional. The gist of the method: (§5)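 MIC by serial dilution: DMSO solutions started at a maximum of 500 and were diluted twofold in succession. Each dilution was inoculated with the test organism, and inhibition zones were measured by agar diffusion.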

Test [13] deals with Aspergillus fumigatus. The test is described as follows: Antifungal activity against Aspergillus fumigatus at 5 mg/ml after 24 to 48 hrs by agar diffusion technique. Format: functional. The settings on record: read-out: IZ. The method in brief: as §3
Test [14] concerns Aspergillus fumigatus. Nature of the test: Antifungal activity against Aspergillus fumigatus assessed as increase in thickness of hyphal cell wall and cell membrane by transmission electron microscopy. The test is classed as functional, organism-based. The method in brief:
as §1

Test [15] deals with Candida albicans. The test is described as follows: Ratio of compound to grisofulvin activity against Candida albicans at 5 mg/ml after 24 to 48 hrs by agar diffusion technique. The test is classed as functional.
Test [16] deals with Aspergillus fumigatus. The test is described as follows: Antifungal activity against Aspergillus fumigatus after 24 to 48 hrs by serial dilution technique. The test is classed as functional. The gist of the method:
as §5

Test [17] relates to Candida albicans. Nature of the test: Antifungal activity against Candida albicans at 5 mg/ml after 24 to 48 hrs by agar diffusion technique. The note with it: read-out: IZ. The test is classed as functional. The method in brief: as §3
Test [18] relates to Geotrichum candidum. The test is described as follows: Antifungal activity against Geotrichum candidum at 5 mg/ml after 24 to 48 hrs by agar diffusion technique. The test is classed as functional. The settings on record: read-out: IZ. The gist of the method: as §3
Test [19] concerns Aspergillus fumigatus. The test is described as follows: Antifungal activity against Aspergillus fumigatus assessed as reduction in size of all morphological features by microscopy. Format: functional, organism-based. The gist of the method: as §4
The subject of test [20] is Syncephalastrum racemosum. The test is described as follows: Ratio of compound to grisofulvin activity against Syncephalastrum racemosum at 5 mg/ml after 24 to 48 hrs by agar diffusion technique. Format: functional.
The subject of test [21] is Aspergillus fumigatus. The test is described as follows: Antifungal activity against Aspergillus fumigatus assessed as shrinking of cell membrane by transmission electron microscopy. The test is classed as functional, organism-based. The method in brief:
as §1

The test system of test [22] is Candida albicans. Nature of the test: Antifungal activity against Candida albicans assessed as aggregation of lysed mitochondria by transmission electron microscopy. The test is classed as functional, organism-based. The gist of the method: as §1
Test [23] has as its system Pseudomonas aeruginosa. The test is described as follows: Antibacterial activity against Pseudomonas aeruginosa at 5 mg/ml after 24 to 48 hrs by agar diffusion technique. Format: functional. The settings on record: read-out: IZ. The gist of the method: as §2
Test [24] has as its system Aspergillus fumigatus. Nature of the test: Antifungal activity against Aspergillus fumigatus assessed as distortion of cellular sub-organs by transmission electron microscopy. Format: functional, organism-based. The method in brief: as §1
Test [25] deals with Geotrichum candidum. Nature of the test: Ratio of compound to grisofulvin activity against Geotrichum candidum at 5 mg/ml after 24 to 48 hrs by agar diffusion technique. The test is classed as functional.
Test [26] has as its system Staphylococcus aureus. The test is described as follows: Antibacterial activity against Staphylococcus aureus after 24 to 48 hrs by serial dilution technique. The test is classed as functional. The method in brief: as §5
Test [27] concerns Candida albicans. Nature of the test: Antifungal activity against Candida albicans assessed as distortion of cellular sub-organs by transmission electron microscopy. The test is classed as functional, organism-based. The method in brief:
as §1

Test [28] has as its system Staphylococcus aureus. Nature of the test: Antibacterial activity against Staphylococcus aureus at 5 mg/ml after 24 to 48 hrs by agar diffusion technique. The test is classed as functional. The settings on record: read-out: IZ. The gist of the method: as §2
For test [29], the system named is Candida albicans. The test is described as follows: Antifungal activity against Candida albicans assessed as appearance of elongated and swollen cells at 100 uL by microscopy. Format: functional, organism-based. The method in brief: as §4
The test system of test [30] is Candida albicans. Nature of the test: Antifungal activity against Candida albicans assessed as shrinking of cell membrane by transmission electron microscopy. The test is classed as functional, organism-based. The gist of the method:
as §1

Test [31] has as its system Candida albicans. The test is described as follows: Antifungal activity against Candida albicans assessed as occurrence of cellular aggregation by microscopy. The test is classed as functional, organism-based. The method in brief: as §4

One may read the MIC as the least concentration at which growth counts as inhibited. As to `CC(=N\NC(=O)c1oc2ccccc2c1C)/C(=N/Nc1ccc([N+](=O)[O-])cc1)N1CCCCC1`, the outcome in [1], in [3], in test [10], in test [14], in test [19] and in test [21] was Active. The outcome in test [22], in test [24], in test [27], in [29] and in test [30] was Active. Besides, the Ratio in [2] was determined as 0.35; in test [4], 0.87; in test [6], 0.83; in test [8], 1.28; in [11], 0.71; in test [15] it was 1.8. The figures for the Ratio in [20] and in test [25] were 1.16 and 1.2, respectively. Moreover, the zone of inhibition at 5000 µg/mL in test [5] turned out to be 20 mm; in [7] it was 20 mm; in test [9] it was 22 mm; in test [13], 32 mm; in test [17], 18 mm; in test [18], 12 mm. For the same compound, the zone of inhibition at 5000 µg/mL in test [23] was 7 mm; in test [28], 26 mm. Besides, the MIC in [12] was 75 µg/mL (≈ 162 µM); in test [16] it was 25 µg/mL (≈ 54.1 µM); in test [26], 75 µg/mL (≈ 162 µM).

As to `COC1=CC(=O)C[C@@H](C)[C@]12Oc1c(Cl)c(OC)cc(OC)c1C2=O` [GRISEOFULVIN], the MIC in test [12] worked out at 75 µg/mL (≈ 213 µM); in test [16], 50 µg/mL (≈ 142 µM). For the same compound, the outcome in test [31] was Active.

These data come from ChEMBL document CHEMBL1154310, “Stereoselective synthesis and antimicrobial activity of benzofuran-based (1E)-1-(piperidin-1-yl)-N2-arylamidrazones” (2009).
